The record followed here is ChEMBL document CHEMBL1125400, “Synthesis and antibacterial activity of some novel 6-methyl- and 6-propenyl-substituted carbapenems” (J Med Chem, 1992).

In one series the test system is Enterococcus faecalis. Put plainly: In vitro antibacterial activity against Streptococcus faecalis (A20688). It counts as functional. The essentials:
(§1)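 Streptococcal MIC by broth microdilution in Todd-Hewitt Broth with a final inoculum of 5.0 × 10^5 CFU/mL. Trays incubated 18 h at 35 °C. Endpoint is the lowest concentration preventing growth, in µg/mL.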

Series [1] relates to Klebsiella pneumoniae. Put plainly: In vitro antibacterial activity against Klebsiella pneumoniae (A9664). It counts as functional. The essentials:
(§2)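 Broth microdilution MIC in Nutrient Broth with a final inoculum of 5.0 × 10^5 CFU/mL. Trays incubated 18 h at 35 °C. MIC taken as the lowest antibiotic concentration inhibiting bacterial growth, in µg/mL.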

A further series deals with Proteus vulgaris. As to the kind of experiment: In vitro antibacterial activity against Proteus vulgaris (A21559). It counts as functional. The essentials:
as §2

For another series, the system named is Enterobacter cloacae. Put plainly: In vitro antibacterial activity against Enterobacter cloacae (A9659). The class given is functional. An outline of the steps:
as §2

Series [2] concerns Pseudomonas aeruginosa. As to the kind of experiment: In vitro antibacterial activity against Pseudomonas aeruginosa (A9843). It counts as functional. An outline of the steps: as §2
For series [3], the system named is Escherichia coli. As to the kind of experiment: In vitro antibacterial activity against Escherichia coli (A15119). The class given is functional. An outline of the steps:
as §2

Series [4] can be described thus: Half-life by UV spectrophotometry. Particulars: for half-life: read-out: Stability (converted). It counts as ADME. The essentials:
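Chemical stability in solution: about 10^-4 M compound in 0.07 M phosphate buffer, pH 7.4, held at 37 °C. Decay followed by UV spectrophotometry; half-life reported in hours.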

Series [5] deals with Providencia rettgeri. Put plainly: In vitro antibacterial activity against Providencia rettgeri (A22424). It counts as functional. An outline of the steps:
as §2

Another series has as its system Staphylococcus aureus. Put plainly: In vitro antibacterial activity against Staphylococcus aureus (A9537). It counts as functional. An outline of the steps: as §2
The test system of another series is Streptococcus pneumoniae. Put plainly: In vitro antibacterial activity against Streptococcus pneumoniae (A9585). The class given is functional. An outline of the steps:
as §1

Another series deals with Mus musculus. Put plainly: Protective dose when administered orally for 50 percent of the mice tested. Mice were treated twice, at 0 and 2 hour after infection with Escherichia coli. The class given is functional. Particulars: po, read-out: PD50. An outline of the steps:
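Mice infected with E. coli and given test agent orally twice, at 0 and 2 h after infection. PD50 is the dose protecting 50% of animals, expressed as mg/kg per dose.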

The test system of series [6] is Escherichia coli. Put plainly: In vitro evaluation for the antibacterial activity […] in e) Escherichia coli (A15119). It counts as functional.
For a further series, the system named is Streptococcus pyogenes. Put plainly: In vitro antibacterial activity against Streptococcus pyogenes (A9604). It counts as functional. An outline of the steps: as §1
Series [7] relates to Klebsiella pneumoniae. Put plainly: In vitro evaluation for the antibacterial activity […] in Klebsiella pneumoniae (A9664). The class given is functional.
Series [8] relates to Providencia rettgeri. As to the kind of experiment: IIn vitro antibacterial activity against Providencia rettgeri (A22424). It counts as functional. The essentials:
as §2

The subject of series [9] is Pseudomonas aeruginosa. As to the kind of experiment: In vitro evaluation for the antibacterial activity […] in Pseudomonas aeruginosa (A9843). The class given is functional.
Setting [10] is: Pseudomonas aeruginosa, read-out: MIC.
[11] abbreviates: Providencia rettgeri, read-out: MIC.
Setting [12] is: Streptococcus pyogenes, read-out: MIC.

SMILES strings stand for the structures. ≈ marks a conversion by molar mass, not a printed value. Where “and” joins values, the source holds several entries; their conditions need not be identical. Equal values may be shown once.

Usually MIC stands for the least concentration at which growth counts as inhibited. On to `C[C@H]1C(SCc2ccccn2)=C(C(=O)O)N2C(=O)[C@H](/C=C/CNc3ccccc3)[C@@H]12`, for which the MIC against Enterococcus faecalis is greater than 64 µg/mL; in the series with Klebsiella pneumoniae [1], 64 µg/mL (≈ 152 µM); with Proteus vulgaris, 64 µg/mL (≈ 152 µM); in the series with Enterobacter cloacae, 64 µg/mL (≈ 152 µM); with Pseudomonas aeruginosa [2] (setting [10]) it was 64 µg/mL (≈ 152 µM); with Escherichia coli [3], 32 µg/mL (≈ 75.9 µM). Also, the MIC in the series with Providencia rettgeri [5] (setting [11]) turned out to be 64 µg/mL (≈ 152 µM); in the series with Staphylococcus aureus it was 0.25 µg/mL (≈ 0.593 µM). Besides, in [4], the half-life is 35 h.
As for `C[C@@H](N)[C@H]1C(=O)N2C(C(=O)O)=C(SCc3cccnc3)[C@H](C)[C@H]12`, the MIC against Enterococcus faecalis came to 63 µg/mL (≈ 189 µM); with Klebsiella pneumoniae [1] it was 0.13 µg/mL (≈ 0.39 µM); in the series on Proteus vulgaris, 0.016 µg/mL (≈ 0.048 µM); against Enterobacter cloacae it was 0.06 µg/mL (≈ 0.18 µM); with Streptococcus pneumoniae, 4 µg/mL (≈ 12 µM); in the series on Pseudomonas aeruginosa [2] (setting [10]), 1 µg/mL (≈ 3 µM). Moreover, the MIC is 0.03 µg/mL (≈ 0.09 µM) against Escherichia coli [6], 4 µg/mL (≈ 12 µM) in the series with Streptococcus pyogenes (setting [12]), 2 µg/mL (≈ 6 µM) with Providencia rettgeri [5] (setting [11]) and 2 µg/mL (≈ 6 µM) against Staphylococcus aureus. In the series on Mus musculus, the ED50 came to 8 mg/kg. In series [4], the half-life is 3 h.
Consider `C[C@H]1C(SCc2cccnc2)=C(C(=O)O)N2C(=O)[C@H](CN)[C@@H]12`, for which the MIC with Enterococcus faecalis is 125 µg/mL (≈ 391 µM); with Klebsiella pneumoniae [1], 0.03 µg/mL (≈ 0.0939 µM); in the series on Proteus vulgaris it was 0.016 µg/mL (≈ 0.0501 µM); against Enterobacter cloacae it was 0.016 µg/mL (≈ 0.0501 µM); against Streptococcus pneumoniae, 0.5 µg/mL (≈ 1.57 µM); in the series on Pseudomonas aeruginosa [2] (setting [10]) it was 1 µg/mL (≈ 3.13 µM). Moreover, the MIC against Escherichia coli [6] turned out to be 0.008 µg/mL (≈ 0.025 µM); in the series on Streptococcus pyogenes (setting [12]) it was 0.5 µg/mL (≈ 1.57 µM); with Providencia rettgeri [5] (setting [11]) it was 0.25 µg/mL (≈ 0.783 µM); in the series with Staphylococcus aureus, 0.5 µg/mL (≈ 1.57 µM). In the series with Mus musculus, the ED50 is greater than 25 mg/kg. Also, the half-life in [4] was 1.5 h.
For the compound `C[C@H]1C(SCc2cccnc2)=C(C(=O)O)N2C(=O)[C@H](CO)[C@@H]12`, the MIC stood at 4 µg/mL (≈ 12.5 µM) in the series with Enterococcus faecalis; 0.13 µg/mL (≈ 0.406 µM) in the series on Proteus vulgaris; 0.06 µg/mL (≈ 0.187 µM) in the series on Enterobacter cloacae; 0.002 µg/mL (≈ 0.00624 µM) against Streptococcus pneumoniae; 125 µg/mL (≈ 390 µM) with Pseudomonas aeruginosa [2] (setting [10]); 0.016 µg/mL (≈ 0.0499 µM) with Escherichia coli [6]. For the same compound, the MIC was 0.06 µg/mL (≈ 0.187 µM) with Klebsiella pneumoniae [7], 0.004 µg/mL (≈ 0.0125 µM) in the series with Streptococcus pyogenes (setting [12]), 0.5 µg/mL (≈ 1.56 µM) in the series on Providencia rettgeri [8] and 0.008 µg/mL (≈ 0.025 µM) in the series on Staphylococcus aureus. The ED50 in the series with Mus musculus turned out to be 7 mg/kg. Further, in [4], the half-life was 45 h.
With `C[C@@H](O)[C@H]1C(=O)N2C(C(=O)O)=C(SCc3cccnc3)[C@H](C)[C@H]12`, the MIC against Enterococcus faecalis is 2 µg/mL (≈ 5.98 µM); against Klebsiella pneumoniae [1], 0.13 µg/mL (≈ 0.389 µM); with Proteus vulgaris it was 0.03 µg/mL (≈ 0.0897 µM); with Enterobacter cloacae it was 0.13 µg/mL (≈ 0.389 µM); in the series with Streptococcus pneumoniae it was 0.016 µg/mL (≈ 0.0478 µM); with Pseudomonas aeruginosa [2] (setting [10]), 125 µg/mL (≈ 374 µM). The MIC in the series with Escherichia coli [3] is 0.016 µg/mL (≈ 0.0478 µM); in the series with Streptococcus pyogenes (setting [12]) it was 0.016 µg/mL (≈ 0.0478 µM); in the series with Providencia rettgeri [5] (setting [11]), 16 µg/mL (≈ 47.8 µM); in the series on Staphylococcus aureus, 0.016 µg/mL (≈ 0.0478 µM). Moreover, the ED50 with Mus musculus was found to be 17 mg/kg. The half-life in series [4] was 65 h.
Consider `C[C@H]1C(SCc2ccccn2)=C(C(=O)O)N2C(=O)[C@H](/C=C/CO)[C@@H]12`, for which the MIC in the series with Enterococcus faecalis stood at 125 µg/mL (≈ 361 µM); against Klebsiella pneumoniae [1] it was 16 µg/mL (≈ 46.2 µM); against Proteus vulgaris it was 8 µg/mL (≈ 23.1 µM); against Enterobacter cloacae, 32 µg/mL (≈ 92.4 µM); against Streptococcus pneumoniae, 0.13 µg/mL (≈ 0.375 µM); in the series on Pseudomonas aeruginosa [2] (setting [10]) it was 125 µg/mL (≈ 361 µM). In addition, the MIC worked out at 8 µg/mL (≈ 23.1 µM) against Escherichia coli [3], 0.06 µg/mL (≈ 0.173 µM) in the series with Streptococcus pyogenes (setting [12]), 16 µg/mL (≈ 46.2 µM) in the series with Providencia rettgeri [5] (setting [11]) and 1 µg/mL (≈ 2.89 µM) against Staphylococcus aureus. In series [4], the half-life is 21 h.
Regarding `C[C@H]1C(SCc2ccccn2)=C(C(=O)O)N2C(=O)[C@H](/C=C/CN=[N+]=[N-])[C@@H]12`, the MIC with Enterococcus faecalis worked out at 32 µg/mL (≈ 86.2 µM); with Klebsiella pneumoniae [1], 16 µg/mL (≈ 43.1 µM); in the series with Proteus vulgaris, 8 µg/mL (≈ 21.5 µM); against Enterobacter cloacae it was 32 µg/mL (≈ 86.2 µM); in the series with Streptococcus pneumoniae it was 0.03 µg/mL (≈ 0.0808 µM); with Escherichia coli [3] it was 8 µg/mL (≈ 21.5 µM). The MIC against Pseudomonas aeruginosa [9] is 125 µg/mL (≈ 337 µM); in the series on Streptococcus pyogenes (setting [12]), 0.03 µg/mL (≈ 0.0808 µM); with Providencia rettgeri [5] (setting [11]), 32 µg/mL (≈ 86.2 µM); against Staphylococcus aureus, 0.06 µg/mL (≈ 0.162 µM). For the same compound, in series [4], the half-life is 21 h.
As to `C=CC(O)[C@H]1C(=O)N2C(C(=O)O)=C(SCc3ccccn3)[C@H](C)[C@H]12` (stereo partly specified), the MIC was 125 µg/mL (≈ 361 µM) against Pseudomonas aeruginosa [2]; 125 µg/mL (≈ 361 µM) in the series on Pseudomonas aeruginosa [2] (setting [10]); 0.25 µg/mL and 0.56 µg/mL against Streptococcus pyogenes; 2 µg/mL (≈ 5.77 µM) in the series with Providencia rettgeri [5]; 2 µg/mL (≈ 5.77 µM) with Providencia rettgeri [5] (setting [11]). The Stability in series [4] stood at 72 h. Also, the half-life in series [4] was 72 h.
